Bioassay records deposited in PubChem by The Scripps Research Institute Molecular Screening Center.
M1 PAM: potentiates human M1 receptor response to acetylcholine; CHO-K1 hM1, Fluo-8 calcium fluorescence, ACh EC20; 0% = ACh EC20, 100% = maximal ACh; 0.088% of 360,000 active; activation, % at 3 µM; in the data active means activation above about 19%, passing the limit was not always enough
M5 antag: CHRM5 antagonism in calcium assay. CHO-hM5 cells, Fluo-8 calcium fluorescence, ACh EC80. inhibition, % at 3 µM. 0.59% of 360,000 active. AID 624040;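 active means inhibition above a per-plate cutoff, the mean of that plate's test compounds plus 3 SD, cut at about 27% in these data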;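 further: 0% = acetylcholine EC80 with DMSO and 100% = DMSO without agonist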
CHRM5 PAM: CHRM5 positive allosteric modulation. P08912. AID 624038. CHO-K1 hM5, Fluo-8 calcium, ACh EC20 PAM; 0% = ACh EC20, 100% = ACh EC100. 0.3% of 360,000 active. activation, % at 3 µM;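 active means activation above the run cutoff, the mean activation of all test compounds plus 3 SD, cut at about 18% in these data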
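System: CHO-K1 hM5 cells. Reagent: acetylcholine, EC20 level. Compound dosing: single dose, 3 µM nominal final test concentration. Timing: Post-acetylcholine fluorescence recording 140 s. Detection: Fluo-8 calcium fluorescence. Read-out: % activation, ACh-normalized. Benchmarks: ACh EC20 and EC100 wells. Repeats: singlicate, one well per test compound.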
CHRM5 agonist: agonists of human muscarinic M5 receptor (CHRM5); P08912; CHO-K1 hM5 cells, Fluo-8 calcium fluorescence; 0% DMSO wells, 100% maximal acetylcholine response; activation, % at 3 µM; 0.19% of 360,000 active; AID 624037;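 active means activation above the run's mean over test compounds plus 3 SD, cut at about 23% in these data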;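 further: signal is peak over basal fluorescence ratio across the kinetic read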
M1 antag: human CHRM1 antagonism. P11229. CHO-K1 hM1, Fluo-8 calcium fluorescence, ACh EC80 antagonist. inhibition, % at 3 µM. 1.3% of 360,000 active. AID 588852;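 active means percent inhibition above its own plate's cutoff, namely the mean of that plate's compound wells plus 3 SD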;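 further: peak over basal fluorescence ratio during 140 s after agonist addition; 0% = ACh EC80 plus DMSO and 100% = DMSO alone without agonist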
CHRM1 agonist: agonists of human M1 muscarinic receptor. CHO-K1 hM1, Fluo-8 calcium fluorescence, agonist mode; 0% DMSO, 100% acetylcholine EC100. 0.33% of 360,000 active. activation, % at 3 µM;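 active means activation above the run's mean compound activation plus 3 SD, cut at about 16% in these data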;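 further: peak over basal fluorescence ratio within a 140 s kinetic read after compound addition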
Active calls of the source: *; nt = no result given. Shown are actives, neighbours in structure and some others; about 2% of the full set was active somewhere.

SMILES	M1 PAM	M5 antag	CHRM5 PAM	CHRM5 agonist	M1 antag	CHRM1 agonist
O=C1NCN(c2ccccc2)C12CCN(C(c1nnnn1-c1ccc3c(c1)OCCO3)C1CC1)CC2 (centres undefined)	-1	5	-7	0	-17	-1
COc1ccc(C(SCC(NC(=O)OCc2ccccc2)C(=O)O)c2ccc(OC)cc2)cc1 (centres undefined)	10	14	-2	-1	-10	0
O=C1NCN(c2ccccc2)C12CCN(C(c1cccs1)c1nnnn1-c1ccc3c(c1)OCCO3)CC2 (centres undefined)	14	5	-1	8	-35	5
c1cc2c(cc1CCNC1C3CC4CC(C3)CC1C4)OCO2 (centres undefined)	-10	3	-11	-6	14	-6
CC1CC2(C)C(CCC3C2CCC2(C)C(OP(=O)(N4CC4)N4CC4)CCC32)CC1=O (centres undefined)	4	4	3	-3	102*	-7
C=C(C)[C@@]12OC3(c4ccccc4)O[C@@H]1C1[C@@H]4O[C@]4(CO)[C@@H](O)[C@]4(O)C(=O)C(C)=C[C@H]4[C@@]1(O3)[C@H](C)[C@H]2OC(=O)/C=C/C=C/c1ccccc1 (some centres undefined)	-32	24	-25	-3	43*	-7
Cc1ccc(-n2c(=O)[nH]c3ccccc3c2=O)cc1[N+](=O)[O-]	3	7	-10	2	-8	2
CCC(C)NC(=O)c1c(N)n(Cc2ccc3c(c2)OCO3)c2nc3ccccc3nc12 (centres undefined)	8	-5	19*	9	-30	1
O=C(C[N+]12CCC(CC1)C(OC(=O)c1ccccc1)C2)c1ccc([N+](=O)[O-])cc1 (centres undefined)	-6	4	4	-18	12	4
C[C@]12CCC3C(CC[C@H]4C[C@H](O)CC[C@]34C)C1C[C@@H](O)[C@H]2O (some centres undefined)	10	2	1	2	-17	4
CCOC(=O)CNC(=O)N1Cc2ccccc2-n2nncc2C1	4	0	3	0	-9	1
COC(=O)C1=C(c2cccc(OCc3ccccc3)c2)C[C@@H]2CC[C@H]1N2C(=O)NCc1ccc(F)cc1	-34	27*	-31	-13	38*	-13
CCc1nn2c(=O)c(F)c(N3CCNCC3)nc2s1	-9	4	-1	2	12	-5
O=c1[nH]c2ccccc2n1C1CCN(Cc2ccc(-c3[nH]c4cc5ncnc5cc4nc3-c3ccccc3)cc2)CC1	nt	14	-22	67*	nt	nt
Cc1ccccc1C(O)(Cc1ccccc1)C1CN2CCC1CC2 (centres undefined)	-26	92*	-30	-13	98*	-6
O=C(O)Cn1cc(C(=O)c2ccccc2)c2ccccc21	9	3	-1	-1	-15	-1
O=C1NCN(c2ccccc2)C12CCN(C(c1ccccc1)c1nnnn1-c1ccc3c(c1)OCCO3)CC2 (centres undefined)	20	12	-6	4	5	17*
COC(=O)C1=C(c2cc3ccccc3o2)C[C@@H]2CC[C@H]1N2C(=O)NCc1ccc(F)cc1	-38	9	-23	-12	67*	-12
Cn1cc(C(=O)c2ccccc2)c2ccccc21	0	-3	-11	31*	-11	-11
